How the values were obtained:
Format in all cases: functional
[1] = system: Staphylococcus aureus; test: Antibacterial activity was evaluated against Staphylococcus aureus
Summary of the method: (§1)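 MIC against aerobic bacteria, measured at Bayer AG, by standard agar dilution or broth microdilution per NCCLS M7-A5 guidelines. MIC taken as lowest concentration visibly inhibiting growth after in vitro incubation, read when untreated culture growth becomes visible; expressed as log 1/C.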

[2] = system: Enterococcus faecalis; test: Antibacterial activity evaluated against Enterococcus faecalis; summary of the method: as §1
[3] = system: Escherichia coli; test: Antibacterial activity was evaluated against Escherichia coli; summary of the method: as §1
[4] = system: Pseudomonas aeruginosa; test: Antibacterial activity was evaluated against Pseudomonas aeruginosa; summary of the method: as §1

SMILES	Log 1/C [1]	Log 1/C [2]	Log 1/C [3]	Log 1/C [4]
CN1Cc2csc3c(C(=O)O)c(=O)c4cc(F)c(N5CCNCC5)c1c4n23	6.81	6.49	7.11	5.89
C[C@H]1COc2c(N3C[C@H]4CCCN[C@H]4C3)c(F)cc3c(=O)c(C(=O)O)cn1c23	5.89	5.89	6.19	5.29
CCn1cc(C(=O)O)c(=O)c2cc(F)c(N3CCN(C)CC3)cc21 [PEFLOXACIN]	6.12	5.52	7.05	5.82
O=C(O)c1cn(C2CC2)c2c(F)c(N3C[C@@H]4CCCN[C@@H]4C3)c(F)cc2c1=O	7.44	6.84	8.02	6.23
O=C(O)c1cn2c3c(c(N4CCNCC4)c(F)cc3c1=O)OC=C2COCc1ccccc1	4.15	4.15	3.55	3.55
O=C(O)c1cn(C2CCOCC2)c2cc(N3CCNCC3)c(F)cc2c1=O	4.07	4.07	3.77	3.47
N[C@@]12C=CC=CC1CN(c1c(F)cc3c(=O)c(C(=O)O)cn([C@@H]4C[C@@H]4F)c3c1Cl)C2 (some centres not stated)	8.06	7.16	8.06	6.56
O=C(O)c1cn(C2CC2)c2cc(N3CCNCC3)c(F)cc2c1=O [CIPROFLOXACIN]	6.16	6.16	7.66	6.77
O=C(O)c1cn(C2C[C@@H]2F)c2c(Cl)c(N3C[C@H]4CCCN[C@H]4C3)ccc2c1=O (some centres not stated)	6.51	6.51	7.13	5.61
CC(C)(C)n1cc(C(=O)O)c(=O)c2cc(F)c(N3CCNCC3)cc21	6.44	6.44	7.06	6.14
CO/N=C/Cn1cc(C(=O)O)c(=O)c2cc(F)c(N3C[C@@H]4CCCN(C)[C@@H]4C3)c(F)c21	5.62	4.42	5.62	4.42
CN1CCC[C@H]2CN(c3c(F)cc4c(=O)c(C(=O)O)cn(C5CC5)c4c3Cl)C[C@H]21	7.13	6.84	7.45	5.62
O=C(O)c1cn(C2CC2)c2c(Cl)c(N3CCCCC3)c(F)cc2c1=O	7.42	6.79	6.46	5.26
CO/N=C/Cn1cc(C(=O)O)c(=O)c2cc(F)c(N3CCN(C)CC3)c(F)c21	4.39	3.49	5.29	4.39
CSc1cc2c(=O)c(C(=O)O)cn(C3CC3)c2c(SC)c1SC	4.96	3.76	4.36	3.46
C#CCN1CCN(c2c(F)cc3c(=O)c(C(=O)O)cn(C4CC4)c3c2Cl)CC1	6.21	5.61	6.83	5.01
CNn1cc(C(=O)O)c(=O)c2cc(F)c(N3CCN(C)CC3)cc21 [AMIFLOXACIN]	5.52	4.92	6.75	5.83
O=C(O)c1cn(-c2ccc(F)cc2F)c2nc(N3C[C@@H]4CCCN[C@@H]4C3)c(F)cc2c1=O	6.59	6	7.5	5.09
CCn1cc(C(=O)O)c(=O)c2cc(F)c(N3CCNC(C)C3)c(F)c21 (configuration not stated) [LOMEFLOXACIN]	5.85	5.24	7.07	5.85

SMILES	Log 1/C [1]	Log 1/C [2]	Log 1/C [3]	Log 1/C [4]
C[C@H]1COc2c(N3C[C@@H]4CCCN[C@@H]4C3)c(F)cc3c(=O)c(C(=O)O)cn1c23	6.19	6.19	6.8	5.59
O=C(O)c1cn(C2CC2)c2cc(N3CCN(C4CC4)CC3)c(F)cc2c1=O	6.17	5.57	7.08	4.67
C#Cc1c(N2C[C@@H]3CCCN[C@@H]3C2)c(F)cc2c(=O)c(C(=O)O)cn(C3CC3)c12	7.7	7.7	7.7	5.9
CN1CCN(c2c(F)cc3c(=O)c(C(=O)O)cn(CF)c3c2F)CC1	5.85	5.55	7.07	5.85
O=C(O)c1cn(C2CC2)c2c([N+](=O)[O-])c(N3CCOCC3)c(F)cc2c1=O	5.58	4.67	5.58	3.77
O=C(O)c1cn(C2CC2)c2c(Cl)c(N3C[C@H]4CCCN[C@H]4C3)c(F)cc2c1=O	6.85	6.85	7.47	5.65
N[C@@H]1CN(c2c(F)cc3c(=O)c(C(=O)O)cn([C@@H]4C[C@@H]4F)c3c2Cl)CC12CC2 [SITAFLOXACIN ANHYDROUS]	7.74	7.45	8.04	6.84
COc1c(N2CC3=C(CN(C)CC3)C2)c(F)cc2c(=O)c(C(=O)O)cn(C3CC3)c12	6.84	6.52	6.84	5.32
C[C@@H]1CN(c2c(F)c(N)c3c(=O)c(C(=O)O)cn(C4CC4)c3c2F)C[C@H](C)N1 [SPARFLOXACIN]	6.8	6.2	7.42	5.59
CCOc1c(F)cc2c(=O)c(C(=O)O)cn(C(C)(C)CF)c2c1Cl	4.95	4.05	4.35	3.45
O=C(O)c1cn(C2CC2)c2cc(N3CCN(c4ncccn4)CC3)c(F)cc2c1=O	5.01	4.71	4.41	3.5
O=C(O)c1cn(C2CC2)c2c(Cl)c(N3C[C@@H]4CCCN[C@@H]4C3)c(F)cc2c1=O	7.75	7.16	8.05	6.25
O=C(O)c1cn(C2CC2)c2c(F)c(N3C4CCC3CC4)c(F)cc2c1=O	5.86	5.26	5.86	4.35
O=C(O)c1cn(C2CC2)c2cc(N3C[C@H]4CCCN[C@H]4C3)c(F)cc2c1=O	6.21	5.91	6.82	5.61
CC(C)(C)N1CCN(c2cc3c(cc2F)c(=O)c(C(=O)O)cn3C2CC2)CC1	6.19	5.89	7.1	5.29
O=C(O)c1cn(C(CF)CF)c2cc(N3C[C@@H]4CCCN[C@@H]4C3)c(F)cc2c1=O	5.01	5.01	5.61	4.11
O=C(O)c1c(=O)c2cc(F)c(N3C[C@@H]4CCCN[C@@H]4C3)c3c2n2c(csc12)CS3	6.86	6.54	7.16	5.63
CN1CCN(c2cc3c(c(Cl)c2F)c(=O)c(C(=O)O)cn3C2CC2)CC1	6.48	5.88	7.1	5.28
O=C(O)c1cn(C2CC2)c2c(F)c(N3C[C@@H]4OCCN[C@@H]4C3)c(F)c(Br)c2c1=O	6.27	5.37	6.58	4.47

Reference: ChEMBL document CHEMBL1148326, “Chemometric studies on the bactericidal activity of quinolones via an extended VolSurf approach” (2004)
